Data on twelve compounds can be found in ChEMBL document CHEMBL4765315, “Discovery of IAP-recruiting BCL-X PROTACs as potent degraders across multiple cancer cell lines” (Eur J Med Chem, 2020).

pIC50: −log10 of the molar value. Calls of active or inactive are those of the source. The rule behind the calls is not given here.

The test system of assay [1] is Bcl-2-like protein 1/E3 ubiquitin-protein ligase XIAP (Homo sapiens). The assay can be described thus: Protac activity at BCL-XL/XIAP E3 ligase in human MyLa1929 cells assessed as degradation of BCL-XL by measuring remaining protein at 500 nM measured after 16 hrs by Western blot analysis (reference value: 100%). Background: Immunoblotting shows a protein as a band on a membrane.

Assay [2] is described as follows: Antiproliferative activity against human MyLa1929 cells assessed as cell viability measured after 72 hrs by MTS assay. It is filed as functional, cell-based. The following applies: for pIC50: Homo sapiens, MyLa1929, 72 h, read-out: IC50; for IC50: myla1929. In outline:
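MTS tetrazolium read-out of viability after 72 h continuous exposure. MyLa 1929 seeded at 1×10^5 cells per well; EC50/IC50 fitted from concentration–response curves. For MyLa 1929, values are means of at least two independent experiments.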
(In general: Tetrazolium assays rely on reduction of a dye to a coloured formazan, in cell work by metabolically active cells.)

Assay [3] relates to Platelet. The assay can be described thus: Cytotoxicity against human platelet assessed as cell viability measured after 48 hrs by MTS assay.
Assay [4] relates to WI-38. The assay can be described thus: Cytotoxicity against human WI-38 cells assessed as cell viability measured after 72 hrs by MTS assay. It is filed as cell-based. The following applies: WI-38, 72 h.
Assay [5] in a line: Selectivity ratio of IC50 for human platelets to IC50 for human MyLa1929 cells. In outline:
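Platelets were isolated from platelet-rich plasma in acid citrate buffer with PGE1 (1 µM) and apyrase (0.2 units/mL) at final concentration. They were adjusted to 2 × 10^8/mL in HEPES Tyrode's buffer with 10% FBS, PGE1 and apyrase, then treated for 48 h and read by MTS. MyLa 1929 cells (1×10^5 per well) were treated for 72 h and read by MTS, with IC50 from at least two independent experiments. The ratio is platelet IC50 over MyLa 1929 IC50.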

Assay [6] concerns MOLT-4. Kind of assay: Antiproliferative activity against human MOLT-4 cells assessed as cell viability measured after 72 hrs by MTS assay. It counts as functional, cell-based.
Assay [7] concerns the target Protein cereblon/Bcl-2-like protein 1 (Homo sapiens) (UniProt Q07817+Q96SW2). Kind of assay: Protac activity at BCL-XL/CRBN in human MyLa1929 cells assessed as degradation of BCL-XL at 0.01 to 3 uM measured after 16 hrs by western blot analysis. It counts as cell-based. To be noted: dose 0.01-3 µM. In outline:
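MyLa 1929 cells treated 16 h with compound (single 500 nM or concentration series), then harvested for immunoblot. Membranes blocked in 5% milk/TBS-Tween, primary antibody overnight at 4 °C, HRP secondary, ECL detection. BCL-XL band normalized to β-actin by densitometry; reported as % protein remaining versus vehicle.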

Sequence of Protein cereblon/Bcl-2-like protein 1 (Homo sapiens) (Q07817 whole entry, looked up): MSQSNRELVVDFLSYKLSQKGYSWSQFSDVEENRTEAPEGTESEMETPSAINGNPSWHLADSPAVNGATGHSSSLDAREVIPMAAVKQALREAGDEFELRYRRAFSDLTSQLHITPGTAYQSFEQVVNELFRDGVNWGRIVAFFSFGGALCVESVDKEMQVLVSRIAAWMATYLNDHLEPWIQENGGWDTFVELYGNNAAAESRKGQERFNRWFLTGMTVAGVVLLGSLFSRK
Sequence of Protein cereblon/Bcl-2-like protein 1 (Homo sapiens) (Q96SW2 whole entry, looked up): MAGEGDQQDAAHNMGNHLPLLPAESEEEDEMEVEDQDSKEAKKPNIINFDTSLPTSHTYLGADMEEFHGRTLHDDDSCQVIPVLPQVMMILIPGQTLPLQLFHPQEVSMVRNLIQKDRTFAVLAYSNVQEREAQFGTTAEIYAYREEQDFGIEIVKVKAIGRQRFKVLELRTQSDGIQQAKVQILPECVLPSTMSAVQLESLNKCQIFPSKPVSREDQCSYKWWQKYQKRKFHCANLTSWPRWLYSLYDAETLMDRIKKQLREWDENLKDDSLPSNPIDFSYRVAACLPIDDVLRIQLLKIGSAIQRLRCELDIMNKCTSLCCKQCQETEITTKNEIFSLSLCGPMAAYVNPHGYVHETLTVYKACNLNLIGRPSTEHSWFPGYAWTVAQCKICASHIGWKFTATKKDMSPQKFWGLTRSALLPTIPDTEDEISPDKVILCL

By pIC50 is commonly meant the IC50 on a negative log10 scale, so that one unit is a factor of ten. As to `CN[C@@H](C)C(=O)N[C@@H](C(=O)N1CCC[C@H]1c1nc(C(=O)c2cccc(OCCCCCCC(=O)N3CCN(CC[C@H](CSc4ccccc4)Nc4ccc(S(=O)(=O)NC(=O)c5ccc(N6CCN(CC7=C(c8ccc(Cl)cc8)CCC(C)(C)C7)CC6)cc5)cc4S(=O)(=O)C(F)(F)F)CC3)c2)cs1)C1CCCCC1`, the Remaining BCL-XL protein in assay [1] is 108%. In assay [2], the pIC50 was < 5.00.
For `CN[C@@H](C)C(=O)N[C@@H](C(=O)N1CCC[C@H]1c1nc(C(=O)c2cccc(OCCOCCOCc3cn(CCCC(=O)N4CCN(CC[C@H](CSc5ccccc5)Nc5ccc(S(=O)(=O)NC(=O)c6ccc(N7CCN(CC8=C(c9ccc(Cl)cc9)CCC(C)(C)C8)CC7)cc6)cc5S(=O)(=O)C(F)(F)F)CC4)nn3)c2)cs1)C1CCCCC1`, the Remaining BCL-XL protein in assay [1] is 31%. For the same compound, the pIC50 in assay [2] is 6.80.
Turning to `CN[C@@H](C)C(=O)N[C@@H](C(=O)N1CCC[C@H]1c1nc(C(=O)c2cccc(OCCCCC(=O)N3CCN(CC[C@H](CSc4ccccc4)Nc4ccc(S(=O)(=O)NC(=O)c5ccc(N6CCN(CC7=C(c8ccc(Cl)cc8)CCC(C)(C)C7)CC6)cc5)cc4S(=O)(=O)C(F)(F)F)CC3)c2)cs1)C1CCCCC1`, the Remaining BCL-XL protein in assay [1] was 80%. Moreover, in assay [2], the pIC50 is 5.71.
The matching figures for `CN[C@@H](C)C(=O)N[C@@H](C(=O)N1CCC[C@H]1c1nc(C(=O)c2cccc(OCCOCCOCCOCc3cn(CCCC(=O)N4CCN(CC[C@H](CSc5ccccc5)Nc5ccc(S(=O)(=O)NC(=O)c6ccc(N7CCN(CC8=C(c9ccc(Cl)cc9)CCC(C)(C)C8)CC7)cc6)cc5S(=O)(=O)C(F)(F)F)CC4)nn3)c2)cs1)C1CCCCC1`: 59% and 6.83.
As to `CC1(C)CCC(c2ccc(Cl)cc2)=C(CN2CCN(c3ccc(C(=O)NS(=O)(=O)c4ccc(N[C@H](CCN5CCOCC5)CSc5ccccc5)c(S(=O)(=O)C(F)(F)F)c4)cc3)CC2)C1` [NAVITOCLAX], the pIC50 is 6.72 in assay [3], 5.09 in assay [4] and 7.30 in assay [2]. In addition, the “Ratio IC50” value in assay [5] is given as 137.
Regarding `CN[C@@H](C)C(=O)N[C@H]1CCO[C@H]2CC(C)(C)[C@@H](C(=O)N[C@@H]3CCCc4cc(O)ccc43)N2C1=O`, the pIC50 in assay [2] was < 5.00.
Consider `CN[C@@H](C)C(=O)N[C@@H](C(=O)N1CCC[C@H]1c1nc(C(=O)c2cccc(OCCOCCOCC(=O)N3CCN(CC[C@H](CSc4ccccc4)Nc4ccc(S(=O)(=O)NC(=O)c5ccc(N6CCN(CC7=C(c8ccc(Cl)cc8)CCC(C)(C)C7)CC6)cc5)cc4S(=O)(=O)C(F)(F)F)CC3)c2)cs1)C1CCCCC1`, for which the Remaining BCL-XL protein in assay [1] is 60%. Also, in assay [2], the negative logarithm of the IC50 (pIC50) is 6.84.
Turning to `CN[C@@H](C)C(=O)N[C@@H](C(=O)N1CCC[C@H]1c1nc(C(=O)c2cccc(OCCCC(=O)N3CCN(CC[C@H](CSc4ccccc4)Nc4ccc(S(=O)(=O)NC(=O)c5ccc(N6CCN(CC7=C(c8ccc(Cl)cc8)CCC(C)(C)C7)CC6)cc5)cc4S(=O)(=O)C(F)(F)F)CC3)c2)cs1)C1CCCCC1`, the Remaining BCL-XL protein in assay [1] was 55%. For the same compound, the pIC50 in assay [2] was 6.00.
The matching figures for `CN[C@@H](C)C(=O)N[C@@H](C(=O)N1CCC[C@H]1c1nc(C(=O)c2cccc(OCCCCCC(=O)N3CCN(CC[C@H](CSc4ccccc4)Nc4ccc(S(=O)(=O)NC(=O)c5ccc(N6CCN(CC7=C(c8ccc(Cl)cc8)CCC(C)(C)C7)CC6)cc5)cc4S(=O)(=O)C(F)(F)F)CC3)c2)cs1)C1CCCCC1`: 104% and < 5.00.
As to `CN(CCOCCOCCOCCNc1cccc2c1C(=O)N(C1CCC(=O)NC1=O)C2=O)CC[C@H](CSc1ccccc1)Nc1ccc(S(=O)(=O)NC(=O)c2ccc(N3CCN(CC4=C(c5ccc(Cl)cc5)CCC(C)(C)C4)CC3)cc2)cc1S(=O)(=O)C(F)(F)F` (stereo partly specified), in assay [6], the result was Active. The IC50 entry in assay [2] was “Active”.
For the compound `O=C1CCC(N2C(=O)c3cccc(NCCOCCOCc4cn(CCCC(=O)N5CCN(CC#Cc6ccc(OCCCc7sc(N8CCc9cccc(C(=O)Nc%10nc%11ccccc%11s%10)c9C8)nc7C(=O)O)c(F)c6)CC5)nn4)c3C2=O)C(=O)N1` (stereo unspecified), the result in assay [7] and in assay [6] was Active. For the same compound, in assay [2], the IC50 entry is recorded as “Active”.
As for `CN[C@@H](C)C(=O)N[C@@H](C(=O)N1CCC[C@H]1c1nc(C(=O)c2cccc(OCCOCCOCCOCCOCC(=O)N3CCN(CC[C@H](CSc4ccccc4)Nc4ccc(S(=O)(=O)NC(=O)c5ccc(N6CCN(CC7=C(c8ccc(Cl)cc8)CCC(C)(C)C7)CC6)cc5)cc4S(=O)(=O)C(F)(F)F)CC3)c2)cs1)C1CCCCC1`, the Remaining BCL-XL protein in assay [1] is 29%. For the same compound, the pIC50 in assay [2] was 7.12.
